According to ChEMBL document CHEMBL1240333, “Surveying polypeptide and protein domain conformation and association with FlAsH and ReAsH” (Nat Chem Biol, 2007):
Values joined by “and” are separate entries in the source; they are usually repeats but may differ in a detail not shown here. Identical values can stand only once. Active and inactive are the calls of the source. The calls are words filed in the database; no cut-off is given here. Peptide text beside a SMILES is read from it.

Columns and labels:
[1] = Binding affinity to alpha helix of avian pancreatic polypeptide F24P mutant by circular dichroism spectroscopy
Outline: (§1)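 CD spectra recorded at 25 °C in 10 mM sodium phosphate pH 7.0 with no competing dithiols. Protein at 10 μM (aPP, Zip4) or 20 μM (GCN4, Jun); unmodified peptides and their FlAsH complexes. Three wavelength scans at 50 nm min-1 averaged, buffer-only background subtracted.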

[2] = Binding affinity to avian pancreatic polypeptide F24P mutant
Outline: (§2)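 Fluorescence titration: 25 nM FlAsH or ReAsH titrated with increasing synthetic peptide or protein domain in 100 mM Tris-HCl pH 7.8 with 3.5 mM TCEP, 1 mM EDT, 1 mM EDTA. Emission read at 530 ± 12.5 nm (FlAsH) or 630 ± 17.5 nm (ReAsH) after reaching equilibrium, tracked over time. Apparent Kd taken from intensity versus concentration. Points are means of ≥3 independent titrations ± s.d.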

HeLa [3] = assay: Binding affinity to eGFP-tagged avian pancreatic polypeptide F24P mutant expressed in human HeLa cells by flow cytometry; type: cell-based
Outline: (§3)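 Live HeLa cells transiently expressing eGFP fusions (aPP C-terminal or GCN4 N-terminal to eGFP) or eGFP alone. Stained 30 min with 500 nM ReAsH-EDT2 plus 100 μM EDT in phenol red-free, serum-free DMEM with 2 mM L-glutamine. PBS wash, then 0.75 mM BAL 30 min. Cells trypsinized and run by flow cytometry: eGFP 488 nm laser, 530 ± 15 nm; ReAsH 568 nm laser, 610 ± 10 nm. Mean ReAsH intensity plotted per log unit of eGFP.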

HeLa [4] = assay: Binding affinity to eGFP-tagged avian pancreatic polypeptide F24P mutant expressed in human HeLa cells at 100 uM after 30 mins by FRET assay; type: cell-based
HeLa [5] = assay: Binding affinity to eGFP-tagged avian pancreatic polypeptide F24P mutant expressed in human HeLa cells at 500 nM after 10 hrs by FRET assay; type: cell-based
[6] = Binding affinity to tryptophan Zip4 polypeptide containing bipartite tetracysteine motif; outline: as §2
[7] = Binding affinity to tryptophan Zip4 polypeptide containing bipartite tetracysteine motif at 100 nM
[8] = Binding affinity to tryptophan Zip4 polypeptide containing bipartite tetracysteine motif at 25 nM; outline: as §2
[9] = Binding affinity to beta sheet structure of tryptophan Zip4 polypeptide by circular dichroism spectroscopy; outline: as §1
[10] = Binding affinity to avian pancreatic polypeptide F24/Y31P mutant; outline: as §2
[11] = Binding affinity to alpha helix of avian pancreatic polypeptide F24/Y31P mutant by circular dichroism spectroscopy; outline: as §1
[12] = Binding affinity to c-Jun L20P mutant at 25 degC by circular dichroism spectroscopy
[13] = Binding affinity to c-Jun homodimer L20P mutant containing bipartite tetracysteine motif; outline: as §2
[14] = Binding affinity to tryptophan Zip4 polypeptide W916A mutant containing bipartite tetracysteine motif; outline: as §2
[15] = Binding affinity to beta sheet of tryptophan Zip4 polypeptide W916A mutant by circular dichroism spectroscopy; outline: as §1
HeLa [16] = assay: Binding affinity to eGFP-tagged avian pancreatic polypeptide expressed in human HeLa cells at 100 uM after 30 mins by FRET assay; type: cell-based
[17] = Binding affinity to alpha helix of avian pancreatic polypeptide by circular dichroism spectroscopy; outline: as §1
HeLa [18] = assay: Binding affinity to eGFP-tagged avian pancreatic polypeptide expressed in human HeLa cells by flow cytometry; type: cell-based; outline: as §3
HeLa [19] = assay: Binding affinity to eGFP-tagged avian pancreatic polypeptide expressed in human HeLa cells at 500 nM after 10 hrs by FRET assay; type: cell-based
[20] = Binding affinity to avian pancreatic polypeptide containing bipartite tetracysteine motif at 100 nM; settings: filed as agonist
[21] = Binding affinity to avian pancreatic polypeptide containing bipartite tetracysteine motif at 25 nM; outline: as §2
[22] = Binding affinity to avian pancreatic polypeptide containing bipartite tetracysteine motif; outline: as §2

CC[C@H](C)[C@H](NC(=O)[C@H](CC(C)C)NC(=O)[C@H](CC(=O)O)NC(=O)[C@H](CCC(=O)O)NC(=O)[C@@H](NC(=O)[C@@H]1CCCN1C(=O)[C@H](C)NC(=O)[C@H](CC(=O)O)NC(=O)[C@H](CC(=O)O)NC(=O)CNC(=O)[C@@H]1CCCN1C(=O)[C@H](Cc1ccc(O)cc1)NC(=O)[C@@H](NC(=O)[C@@H]1CCCN1C(=O)[C@H](CCC(N)=O)NC(=O)[C@H](CO)NC(=O)[C@@H]1CCCN1C(=O)[C@H](CS)NC(=O)[C@H](CS)NC(=O)[C@H](CC(N)=O)NC(=O)[C@H](CC(C)C)NC(=O)[C@H](Cc1ccccc1)NC(C)=O)[C@H](C)O)C(C)C)C(=O)N[C@@H](CCCNC(=N)N)C(=O)N1CCC[C@H]1C(=O)N[C@@H](Cc1ccc(O)cc1)C(=O)N[C@@H](CC(=O)O)C(=O)N[C@@H](CC(N)=O)C(=O)N[C@@H](CC(C)C)C(=O)N[C@@H](CCC(N)=O)C(=O)N[C@@H](CCC(N)=O)C(=O)N[C@@H](Cc1ccc(O)cc1)C(=O)N[C@@H](CC(C)C)C(=O)N[C@@H](CC(N)=O)C(=O)N[C@H](C(=O)N[C@@H](CS)C(=O)N[C@@H](CS)C(=O)N[C@@H](CCSC)C(=O)N[C@@H](CCC(=O)O)C(=O)N1CCC[C@H]1C(N)=O)C(C)C
Activity [1]: inactive | Kapp [2]: 27 µM and 22 µM | Activity (HeLa [3]): Active | Activity (HeLa [4]): Active | Activity (HeLa [5]): inactive

CSCC[C@H](NC(=O)[C@H](CS)NC(=O)[C@H](CS)NC(=O)[C@@H](NC(=O)[C@H](Cc1c[nH]c2ccccc12)NC(=O)[C@@H](NC(=O)[C@H](Cc1c[nH]c2ccccc12)NC(=O)[C@@H](NC(=O)[C@H](CCCCN)NC(=O)[C@@H](NC(=O)[C@H](C)NC(=O)[C@H](CC(=O)O)NC(=O)[C@H](CC(=O)O)NC(=O)[C@H](Cc1c[nH]c2ccccc12)NC(=O)[C@@H](NC(=O)[C@H](Cc1c[nH]c2ccccc12)NC(=O)[C@H](CCC(=O)O)NC(=O)[C@H](CS)NC(=O)[C@H](CS)NC(=O)[C@H](CC(N)=O)NC(=O)[C@H](CC(C)C)NC(=O)[C@H](Cc1ccccc1)NC(C)=O)[C@@H](C)O)[C@@H](C)O)[C@@H](C)O)[C@@H](C)O)[C@@H](C)O)C(=O)N[C@@H](CCC(=O)O)C(=O)N1CCC[C@H]1C(N)=O (Ac-FLNCCEWTWDDATKTWTWTCCMEP-NH2)
Kapp [6]: 0.62 µM and 0.38 µM | Activity [7]: Active | Activity [8]: Active | Activity [9]: inactive

CC[C@H](C)[C@H](NC(=O)[C@H](CC(C)C)NC(=O)[C@H](CC(=O)O)NC(=O)[C@H](CCC(=O)O)NC(=O)[C@@H](NC(=O)[C@@H]1CCCN1C(=O)[C@H](C)NC(=O)[C@H](CC(=O)O)NC(=O)[C@H](CC(=O)O)NC(=O)CNC(=O)[C@@H]1CCCN1C(=O)[C@H](Cc1ccc(O)cc1)NC(=O)[C@@H](NC(=O)[C@@H]1CCCN1C(=O)[C@H](CCC(N)=O)NC(=O)[C@H](CO)NC(=O)[C@@H]1CCCN1C(=O)[C@H](CS)NC(=O)[C@H](CS)NC(=O)[C@H](CC(N)=O)NC(=O)[C@H](CC(C)C)NC(=O)[C@H](Cc1ccccc1)NC(C)=O)[C@H](C)O)C(C)C)C(=O)N[C@@H](CCCNC(=N)N)C(=O)N1CCC[C@H]1C(=O)N[C@@H](Cc1ccc(O)cc1)C(=O)N[C@@H](CC(=O)O)C(=O)N[C@@H](CC(N)=O)C(=O)N[C@@H](CC(C)C)C(=O)N[C@@H](CCC(N)=O)C(=O)N[C@@H](CCC(N)=O)C(=O)N1CCC[C@H]1C(=O)N[C@@H](CC(C)C)C(=O)N[C@@H](CC(N)=O)C(=O)N[C@H](C(=O)N[C@@H](CS)C(=O)N[C@@H](CS)C(=O)N[C@@H](CCSC)C(=O)N[C@@H](CCC(=O)O)C(=O)N1CCC[C@H]1C(N)=O)C(C)C
Kapp [10]: 65 µM and 72 µM | Activity [11]: inactive

CC[C@H](C)[C@H](NC(=O)[C@H](CCCNC(=N)N)NC(=O)[C@H](Cc1c[nH]c2ccccc12)NC(C)=O)C(=O)N[C@@H](C)C(=O)N[C@@H](CCCNC(=N)N)C(=O)N[C@@H](CC(C)C)C(=O)N[C@@H](CCC(=O)O)C(=O)N[C@@H](CCC(=O)O)C(=O)N[C@@H](CCCCN)C(=O)N[C@H](C(=O)N[C@@H](CCCCN)C(=O)N[C@H](C(=O)N[C@@H](CC(C)C)C(=O)N[C@@H](CCCCN)C(=O)N[C@@H](C)C(=O)N[C@@H](CCC(N)=O)C(=O)N[C@@H](CC(N)=O)C(=O)N[C@@H](CO)C(=O)N[C@@H](CCC(=O)O)C(=O)N1CCC[C@H]1C(=O)N[C@@H](C)C(=O)N[C@@H](CO)C(=O)N[C@H](C(=O)N[C@@H](C)C(=O)N[C@@H](CC(N)=O)C(=O)N[C@@H](CCSC)C(=O)N[C@@H](CC(C)C)C(=O)N[C@@H](CCCNC(=N)N)C(=O)N[C@@H](CCC(=O)O)C(=O)N[C@@H](CCC(N)=O)C(=O)N[C@H](C(=O)N[C@@H](C)C(=O)N[C@@H](CCC(N)=O)C(=O)N[C@@H](CC(C)C)C(=O)N[C@@H](CCCCN)C(=O)N[C@@H](CCC(N)=O)C(=O)N[C@@H](CCCCN)C(=O)N[C@H](C(=O)N[C@@H](CS)C(=O)N[C@@H](CS)C(N)=O)C(C)C)C(C)C)[C@@H](C)O)[C@@H](C)O)C(C)C (Ac-WRIARLEEKVKTLKAQNSEPASTANMLREQVAQLKQKVCC-NH2)
Activity [12]: inactive | Kapp [13]: > 111 µM

CSCC[C@H](NC(=O)[C@H](CS)NC(=O)[C@H](CS)NC(=O)[C@@H](NC(=O)[C@H](Cc1c[nH]c2ccccc12)NC(=O)[C@@H](NC(=O)[C@H](C)NC(=O)[C@@H](NC(=O)[C@H](CCCCN)NC(=O)[C@@H](NC(=O)[C@H](C)NC(=O)[C@H](CC(=O)O)NC(=O)[C@H](CC(=O)O)NC(=O)[C@H](C)NC(=O)[C@@H](NC(=O)[C@H](Cc1c[nH]c2ccccc12)NC(=O)[C@H](CCC(=O)O)NC(=O)[C@H](CS)NC(=O)[C@H](CS)NC(=O)[C@H](CC(N)=O)NC(=O)[C@H](CC(C)C)NC(=O)[C@H](Cc1ccccc1)NC(C)=O)[C@@H](C)O)[C@@H](C)O)[C@@H](C)O)[C@@H](C)O)[C@@H](C)O)C(=O)N[C@@H](CCC(=O)O)C(=O)N1CCC[C@H]1C(N)=O (Ac-FLNCCEWTADDATKTATWTCCMEP-NH2)
Kapp [14]: 38 µM and 13 µM | Activity [15]: inactive

CC[C@H](C)[C@H](NC(=O)[C@H](CC(C)C)NC(=O)[C@H](CC(=O)O)NC(=O)[C@H](CCC(=O)O)NC(=O)[C@@H](NC(=O)[C@@H]1CCCN1C(=O)[C@H](C)NC(=O)[C@H](CC(=O)O)NC(=O)[C@H](CC(=O)O)NC(=O)CNC(=O)[C@@H]1CCCN1C(=O)[C@H](Cc1ccc(O)cc1)NC(=O)[C@@H](NC(=O)[C@@H]1CCCN1C(=O)[C@H](CCC(N)=O)NC(=O)[C@H](CO)NC(=O)[C@@H]1CCCN1C(=O)[C@H](CS)NC(=O)[C@H](CS)NC(=O)[C@H](CC(N)=O)NC(=O)[C@H](CC(C)C)NC(=O)[C@H](Cc1ccccc1)NC(C)=O)[C@H](C)O)C(C)C)C(=O)N[C@@H](CCCNC(=N)N)C(=O)N[C@@H](Cc1ccccc1)C(=O)N[C@@H](Cc1ccc(O)cc1)C(=O)N[C@@H](CC(=O)O)C(=O)N[C@@H](CC(N)=O)C(=O)N[C@@H](CC(C)C)C(=O)N[C@@H](CCC(N)=O)C(=O)N[C@@H](CCC(N)=O)C(=O)N[C@@H](Cc1ccc(O)cc1)C(=O)N[C@@H](CC(C)C)C(=O)N[C@@H](CC(N)=O)C(=O)N[C@H](C(=O)N[C@@H](CS)C(=O)N[C@@H](CS)C(=O)N[C@@H](CCSC)C(=O)N[C@@H](CCC(=O)O)C(=O)N1CCC[C@H]1C(N)=O)C(C)C
Activity (HeLa [16]): Active | Activity [17]: inactive | Activity (HeLa [18]): Active | Activity (HeLa [19]): Active | Activity [20]: Agonist | Activity [21]: Active | Kapp [22]: 5.8 µM and 3.4 µM
